# Screening results: PubChem, several laboratories
# Shown are actives, neighbours in structure and some others; about 3% of the full set was active somewhere.
# BB579 growth dn – chemicals that inhibit yeast BB579 growth in restrictive medium (lifespan-shortening candidates) | inhibition, % at 10 µM | S. cerevisiae BB579 growth, OD615, 48 h | hit rate 0.51% among 140,000;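 active = inhibition above a set limit, 3 SD over the mean compound inhibition, cut at about 44% in these data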
#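 System: Saccharomyces cerevisiae DeaD strain BB579, replicative lifespan model yeast | Buffer or medium: Restrictive glucose-based CSMM-D medium | Times: 4 h preincubation and 48 h exposure at 30 °C | Detection: OD615 turbidity measurement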
# RAM network inh – blocks the yeast RAM network; hit rate 1.8% among 190,000; S. cerevisiae dse1pr::URA3 reporter, 5-FOA growth OD615, 2 d; analog-sensitive cbk1-as2 kinase mutant strain; inhibition, % at 50 µM;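 active = inhibition above a set limit, 3 SD over mean compound inhibition, cut at about 8.4% in these data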;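 note: inhibition rescues growth on 5-FOA so higher OD means more RAM inhibition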
# Insulin prom inh – TRM-6 insulin promoter activity inhibition; hit rate 0.9% among 130,000; inhibition, % at 2 µM; TRM-6 cells, insulin promoter-eGFP reporter, imaging; reporter expression induced with tamoxifen;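 active = inhibition above the mean plus 3 SD, with well images judged a real hit on visual review, cut at about 60% in these data, passing the limit was not always enough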
# Yeast life ext – extends the lifespan of yeast; inhibition of the nicotinamide effect, % at 10 µM; hit rate 0.68% among 130,000; S. cerevisiae growth with nicotinamide, OD615; deaD strain in restrictive glucose medium;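 active = inhibition above a set limit, placed 3 SD over the median of all compounds, cut at about 26% in these data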
#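 Material: Modified budding yeast, DeaD strain | Medium: Restrictive glucose medium | Probe or stimulus: 1.5 mM nicotinamide | Dosing: Single dose 10 µM compound, 0.25% DMSO | Times: 48 h at 30 °C | Technique: OD615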
# Insulin prom up – MIN6 insulin promoter up-regulation; AID 1625; MIN6 insulin promoter-GFP reporter, high-content imaging; active compounds read high; z-score at 5 µM; hit rate 0.3% among 190,000;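 active = z-score above 3 at 5 µM with at least 500 cells counted in the well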
# Numbers stand for hits; 0 = inactive; ? = inconclusive; - = not tested or not shown.
SMILES,BB579 growth dn,RAM network inh,Insulin prom inh,Yeast life ext,Insulin prom up
CCC(C)NC(=O)COc1ccccc1[N+](=O)[O-] (stereo not given),0,0,0,0,0
CCOC(=O)CN1C(=O)CCSc2ccc(Cl)cc21,-,0,-,-,0
COc1cc(NC(=O)c2cccs2)c(C(=O)OCC(=O)NC(C)c2ccccc2)cc1OC (stereo not given),0,0,70,0,0
CCC(C(=O)O)N1C(=O)C2CCCCC2C1=O (stereo not given),-,-,-,-,0
O=S(=O)(c1ccccc1S(=O)(=O)N1CCCCC1)N1CCCCC1,0,0,0,0,0
Cc1noc2ncnc(Sc3ccccc3Cl)c12,60.8,0,-,0,0
COc1ccc(OCCNC2CCCC2)cc1,70.6,0,0,0,0
O=C(Nc1ccc(Oc2ccc(C(F)(F)F)cn2)c(Cl)c1)C1CC1,-,0,0,-,0
CC1CCc2c(sc3nc(CN4CCOCC4)nc(Sc4ccccc4)c23)C1 (stereo not given),46,0,-,0,-
CC1CN(C)C(C)C/C1=N\Oc1ccc([N+](=O)[O-])cc1 (stereo not given),-,0,0,-,0
O=C(c1cccc(Cl)c1)N1CCC(=O)N(C(COCc2cccc(Cl)c2)Cc2ccccc2)CC1 (stereo not given),0,9.5,0,0,0
COc1cc(/C=C2\C(=O)ON=C2c2ccccc2)cc(OC)c1OC,48,0,0,0,0
CCCCCC(=O)NNC1CC(=O)N(c2cccc(OCC)c2)C1=O (stereo not given),-,-,-,-,0
CCCc1c(C)[nH]c2ccccc2c1=O,0,0,71.0,0,0
CCCSC1=N/C(=C\c2ccc([N+](=O)[O-])o2)C(=O)S1,-,0,-,-,0
Cc1cccc(NC(=O)COC(=O)c2ccc3c(=O)n4c(nc3c2)CCC4)c1,0,0,0,0,0
CCOc1ccc(NC(=O)C2CCC(C)(C(=O)O)C2(C)C)cc1 (stereo not given),0,0,-,0,3.6
CCOC(=O)/C(C#N)=C\c1cn(C)c2ccccc12,-,0,-,-,0
Cc1ccc(O)c(-c2cc(C(F)(F)C(F)F)nc(-c3ccccc3)n2)c1,0,9.6,0,0,-
CC(Sc1ccccc1)C(=O)NN=C1CCCCCC1 (stereo not given),-,0,0,-,8.1
Cc1ccc(C(=O)O/N=C/c2c(N3CCOCC3)n(C)c3ccccc23)cc1,63.9,0,0,0,-
O=C(O)CCCNc1cc(N2CCC3(CC2)OCCO3)c2noc3c2c1C(=O)c1ccccc1-3,0,8.7,0,0,-
COC(=O)/C=c1/s/c(=C(/C#N)C(=O)N2CCOCC2)n(-c2ccccc2)c1=O,0,0,0,0,0
COCc1cnc(C)nc1N,-,0,0,-,0
Cc1ccc(C(=O)NCCSC2CCCCC2)cc1S(=O)(=O)Nc1ccccc1,0,11,-,0,0
SMILES,BB579 growth dn,RAM network inh,Insulin prom inh,Yeast life ext,Insulin prom up
CCOC(=O)CC(=O)CSc1nc2c(sc(=S)n2-c2ccc(OCC)cc2)c(=O)[nH]1,0,8.7,0,0,0
C=CCn1c(SCC(=O)Nc2ccccc2-c2ccccc2)nc2cc(C(=O)O)ccc2c1=O,-,0,-,-,0
COc1ccc(-n2cc(C(=O)Nc3cc([N+](=O)[O-])ccc3OC)c3ccccc3c2=O)cc1,0,0,0,0,0
Cc1nn(C(C)(C)C)c(OC(=O)c2cccs2)c1Sc1ccccc1,0,10.9,0,0,-
Cc1cccc(N(CC(O)CON=C2c3ccccc3-c3ccccc32)S(C)(=O)=O)c1 (stereo not given),0,9.8,0,0,-
CC(C)(C)OC(=O)[C@H]1[C@H](c2ccc([N+](=O)[O-])cc2)C2(C(=O)c3ccccc3C2=O)C2c3ccccc3C=NN21 (stereo not given in full),0,0,0,43,0
NC(=O)c1ccccc1OC1CCC1,-,-,-,-,0
COC(=O)/C=C1\SC(N)=NC1=O,-,-,-,-,0
CCOc1cc(N2CCOCC2)c(OCC)cc1NC(=S)NCCCOC,-,0,0,-,0
Cc1ccc(-n2c(C)csc2=N)cc1,0,0,?,0,0
O=C(CCn1c(=O)c2sccc2n(CC(=O)OCc2ccccc2)c1=O)NCc1ccccc1,0,11,0,0,-
Cc1[nH][nH]c(=O)c1/C=N/N1CCOCC1,-,0,-,-,0
COC(=O)/C(=C1/Oc2cc(C)oc(=O)c2S1)C(F)(F)F,0,0,-,47,0
Cc1nc2cc3ccccc3cc2n1C,0,0,0,0,0
Cc1nn(C(C)(C)C)c(OC(=O)c2ccc3c(c2)OCO3)c1Sc1ccccc1,0,0,0,0,0
O=C(CSC1=NS(=O)(=O)c2ccccc21)Nc1ccccc1,72.8,0,-,0,0
Cc1cccc(OCc2nc(C#N)c(NCc3ccc4c(c3)OCO4)o2)c1,0,11,0,0,0
Oc1ccc2ccccc2c1N=Nc1ccccn1,90.4,0,0,0,0
CCOc1cc(NC(=S)NCCOC)c(OCC)cc1NC(=O)c1ccco1,-,0,-,-,0
COC(=O)C1C(c2ccccc2)C(C(=O)OCc2ccco2)C1c1ccccc1 (stereo not given),0,8.5,0,-,-
COc1ccc(/C=C2\SC(=S)N(CC(=O)OCC(=O)Nc3cc(Cl)cc(Cl)c3)C2=O)cc1,-,-,-,-,0
CCCCCC1CC(CC(=O)NC(=S)Nc2ccc([N+](=O)[O-])cc2)C(=O)O1 (stereo not given),0,11,0,-,-
CCCCN(C)C(=O)c1oc2ccc(S(=O)(=O)N3CCCCCC3)cc2c1C,0,9.8,0,0,0
O=C(NN1CCOCC1)c1cc(-c2cccs2)nc2ccccc12,0,0,0,0,0
Cc1csc(=N)n1-c1ccc(Cl)cc1,0,0,91,0,0
SMILES,BB579 growth dn,RAM network inh,Insulin prom inh,Yeast life ext,Insulin prom up
Cc1ccc(-n2nnnc2CSc2nnc(-c3ccc(O)cc3)o2)cc1,0,0,-,0,0
CCN(CC)C(=O)Nc1c(C)n(C)n(-c2ccccc2)c1=O,0,0,0,-,0
CCC(=O)c1ccc(OCC(=O)OCC(=O)Nc2sccc2C(N)=O)cc1,-,0,0,-,0
COc1ccccc1Nc1nc(Cl)c(C=O)s1,-,0,-,-,3.2
Cc1nc(C)c(C(=O)NNC(=O)Nc2ccc(Cl)cc2)s1,-,-,-,-,0
O=C(COC(=O)C1CC2C=CC1C2)Nc1ccccc1F (stereo not given),-,0,0,-,0
Cc1nn(C(C)(C)C)c(OC(=O)c2ccc(Br)o2)c1Sc1ccccc1,0,11.3,0,32.8,-
Cc1cccc(C)c1-n1c(C)nn(CC2CC2)c1=O,-,0,-,-,0
Cc1ccc2[nH]c(-c3ccccc3)c(CN(C)C)c(=O)c2c1,0,0,0,0,4.17
CC1CCN(c2ccc(NC(=O)c3ccccc3[N+](=O)[O-])cc2)CC1,-,0,-,-,-
COc1cccc(C(=O)O/N=C(\N)Cc2ccc(Cl)cc2)c1,100,0,0,0,0
Cc1ccc(C2C(=O)N(C3CCC(C)CC3)CC(=O)N2C2CCCC2)cc1 (stereo not given),0,0,67.7,0,-
O=C(O)CCC(=O)Nc1sc2c(c1C(=O)Nc1ccccc1)CCCCC2,-,0,0,-,0
CCCn1c(SCC(=O)Nc2nc(C)cs2)nnc1-c1cccnc1,0,0,75.0,0,-
N#C/C(=C(/O)Cc1ccccc1)P(=O)(c1ccccc1)c1ccccc1,-,-,-,-,0
CN(CCNC(=O)c1cn(C)c2ccc(S(=O)(=O)N(C)C)cc2c1=O)CCc1ccccc1,0,0,-,0,0
O=C(N/N=C/c1cc([N+](=O)[O-])c(N2CCOCC2)cc1N1CCOCC1)c1cccnc1,-,0,69,-,0
CC1CC(=O)c2c(cc3c(-c4c(O)cc(O)c5c(O)c6c(cc45)OC(C)CC6=O)c(O)cc(O)c3c2O)O1 (stereo not given),-,9.4,-,-,0
